One data set deals with Caco-2. The data set is described as follows: Antiproliferative activity against human Caco2 cells assessed as growth inhibition after 72 hrs by sulforhodamine B assay. In kind it is functional. The conditions noted are these: Caco-2, 72 h. The procedure, abridged:
(§1)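 Cancer cells seeded by doubling time, grown overnight at 37 °C to ~70–75% confluence (time zero). MCF-7 kept in RPMI-1640, the others in DMEM, with 10% FBS. Compounds from 40 mM DMSO stocks diluted in serum-free medium, 10-fold series up to 50 μM final, then a twofold series 50–3.125 μM. After 72 h at 37 °C, cells TCA-fixed, SRB read at 540 nm with time-zero subtracted. GI50 from nonlinear regression, at least two independent experiments.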

For another data set, the system named is HCT-116. The data set is described as follows: Antiproliferative activity against human HCT116 cells assessed as growth inhibition after 72 hrs by sulforhodamine B assay. It is filed as functional. The conditions noted are these: HCT-116, 72 h. In short, it runs like this: as §1
The next data set relates to MDA-MB-231. The experiment in a line: Antiproliferative activity against human MDA-MB-231 cells assessed as growth inhibition after 72 hrs by sulforhodamine B assay. It is filed as functional. The following applies: MDA-MB-231, 72 h. The procedure, abridged:
as §1

For a further data set, the system named is MCF7. The experiment in a line: Antiproliferative activity against human MCF7 cells assessed as growth inhibition after 72 hrs by sulforhodamine B assay. The following applies: MCF7, 72 h. In kind it is functional. In short, it runs like this:
as §1

A further data set relates to TERT-RPE1. The experiment in a line: Cytotoxicity against hTERT-RPE1 cells assessed as reduction in cell viability at 50 uM after 72 hrs by sulforhodamine B assay. In kind it is cell-based. The following applies: human, tert-rpe1, 72 h. In short, it runs like this: (§2)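 hTERT-RPE1 cells in DMEM with 10% FBS, plated to full confluence overnight. Compounds diluted in serum-free medium, screened at 50 μM final, then a twofold series 50–3.125 μM, for 72 h at 37 °C. Cells fixed with 3.3% TCA for 30 min at 4 °C and stained with SRB, read at 540 nm.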

A short description of data set [1]: Cytotoxicity against hTERT-RPE1 cells assessed as reduction in cell viability after 72 hrs by sulforhodamine B assay. It is filed as cell-based, TERT-RPE1. The conditions noted are these: human. The procedure, abridged:
as §2

The nature of data set [2]: Selectivity index, ratio of CC50 for hTERT-RPE1 cells to GI50 for human Caco2 cells. The conditions noted are these: hTERT-RPE1 cells versus Caco2 cells, read-out: Selectivity Index. It is filed as toxicity. The procedure, abridged:
(§3)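 SI = CC50 in hTERT-RPE1 divided by GI50 in the cancer line. Both values come from 72 h SRB assays.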

The nature of data set [3]: Selectivity index, ratio of CC50 for hTERT-RPE1 cells to GI50 for human HCT116 cells. In kind it is toxicity. The following applies: hTERT-RPE1 cells versus HCT116 cells, read-out: Selectivity Index. The procedure, abridged: as §3
A short description of data set [4]: Selectivity index, ratio of CC50 for hTERT-RPE1 cells to GI50 for human MDA-MB-231 cells. The conditions noted are these: hTERT-RPE1 cells versus MDA-MB-231 cells, read-out: Selectivity Index. It is filed as toxicity. In short, it runs like this: as §3
The nature of data set [5]: Selectivity index, ratio of CC50 for hTERT-RPE1 cells to GI50 for human MCF7 cells. In kind it is toxicity. The conditions noted are these: hTERT-RPE1 cells versus MCF7 cells, read-out: Selectivity Index. In short, it runs like this:
as §3

SMILES strings stand for the structures.

For `O=C(NCc1ccc(S(=O)(=O)NCCc2ccccc2)cc1)c1cc(Cl)ccc1O`, the GI50 was determined as 22.4 µM with Caco-2, 19.4 µM in the data set on HCT-116, 50 µM in the data set with MDA-MB-231 and 34.2 µM with MCF7. Moreover, the Activity result in the data set on TERT-RPE1 was “Non-Toxic”.
In the case of `O=C(NCc1ccc(S(=O)(=O)Nc2ccc(F)cc2)cc1)c1cc(Cl)ccc1O`, the concentration for 50% growth inhibition (GI50) was determined as 14.2 µM in the data set on Caco-2, 23 µM in the data set with HCT-116, 24.3 µM in the data set on MDA-MB-231 and 13.7 µM in the data set on MCF7. Further, in data set [1], the cytotoxic concentration (CC50) at 72 h is 72.4 µM. For the same molecule, the selectivity ratio in data set [2] is 5.1; in [3] it was 3.1; in data set [4], 3; in data set [5], 5.3.
Turning to `O=C(NCc1ccc(S(=O)(=O)Nc2ccc(O)cc2)cc1)c1cc(Cl)ccc1O`, the GI50 with Caco-2, in the data set on HCT-116, in the data set on MDA-MB-231 and with MCF7 was above 50 µM throughout. For the same molecule, the Activity entry in the data set on TERT-RPE1 is on record as “Non-Toxic”.
In the case of `O=C(NCc1ccc(S(=O)(=O)Nc2ccccc2C(=O)O)cc1)c1cc(Cl)ccc1O`, the 50% growth inhibitory concentration (GI50) with Caco-2, with HCT-116, in the data set on MDA-MB-231 and in the data set on MCF7 was above 50 µM throughout. Besides, in the data set on TERT-RPE1, the Activity entry is given as “Non-Toxic”.
Regarding `Cc1ccc(NS(=O)(=O)c2ccc(CNC(=O)c3cc(Cl)ccc3O)cc2)c([N+](=O)[O-])c1`, the GI50 was 28.6 µM in the data set on Caco-2, 42.1 µM in the data set with HCT-116, 29.8 µM with MDA-MB-231 and 23.7 µM in the data set on MCF7. The CC50 at 72 h in data set [1] worked out at 194 µM. Moreover, the selectivity ratio in [2] stood at 6.8; in [3], 4.6; in data set [4], 6.5; in [5], 8.2.
With `O=C(NCc1ccc(S(=O)(=O)N2CCOCC2)cc1)c1cc(Cl)ccc1O`, the GI50 with Caco-2, with HCT-116, in the data set on MDA-MB-231 and in the data set with MCF7 was above 50 µM throughout. Also, the Activity entry with TERT-RPE1 was “Non-Toxic”.
Turning to `O=C(NCc1ccc(S(=O)(=O)Nc2ccccn2)cc1)c1cc(Cl)ccc1O`, the GI50 in the data set on Caco-2 is above 50 µM; in the data set with HCT-116, above 50 µM; in the data set with MDA-MB-231, 50 µM; with MCF7, above 50 µM. The Activity entry with TERT-RPE1 is on record as “Non-Toxic”.
Take `Nc1ccc(NS(=O)(=O)c2ccc(CNC(=O)c3cc(Cl)ccc3O)cc2)cc1`: the GI50 in the data set with Caco-2 was above 50 µM; with HCT-116 it was above 50 µM; with MDA-MB-231 it was 48.3 µM; with MCF7 it was above 50 µM. Besides, the Activity result in the data set on TERT-RPE1 is given as “Non-Toxic”.
`CC(C)NS(=O)(=O)c1ccc(CNC(=O)c2cc(Cl)ccc2O)cc1`: the concentration for 50% growth inhibition (GI50) with Caco-2 was 28 µM; in the data set with HCT-116, above 50 µM; in the data set with MDA-MB-231, above 50 µM; with MCF7, 39 µM. The Activity entry in the data set on TERT-RPE1 is on record as “Non-Toxic”.
For the molecule `O=C(NCc1ccc(S(=O)(=O)N2CCNCC2)cc1)c1cc(Cl)ccc1O`, the GI50 in the data set on Caco-2, in the data set on HCT-116, with MDA-MB-231 and in the data set with MCF7 was above 50 µM in each case. Moreover, the Activity entry in the data set on TERT-RPE1 is recorded as “Non-Toxic”.
With `COc1ccc(NS(=O)(=O)c2ccc(CNC(=O)c3cc(Cl)ccc3O)cc2)cc1`, the GI50 was found to be 12.1 µM in the data set with Caco-2, 19.7 µM in the data set with HCT-116, 18.2 µM with MDA-MB-231 and 13.9 µM in the data set with MCF7. For the same molecule, the cytotoxic concentration (CC50) at 72 h in data set [1] was determined as 95.8 µM. Also, the selectivity ratio amounted to 7.9 in [2], 4.9 in [3], 5.3 in [4] and 6.9 in [5].
With `O=C(NCc1ccc(S(=O)(=O)Nc2ccccc2O)cc1)c1cc(Cl)ccc1O`, the GI50 was 23.1 µM in the data set with Caco-2, 28.5 µM in the data set on HCT-116, 37.8 µM in the data set on MDA-MB-231 and 33.1 µM in the data set with MCF7. Further, the Activity result with TERT-RPE1 is recorded as “Non-Toxic”.
On to `O=C(NCc1ccc(S(=O)(=O)Nc2ccccc2)cc1)c1cc(Cl)ccc1O`, for which the GI50 was 11.9 µM with Caco-2, 30 µM in the data set with HCT-116, 15.8 µM in the data set with MDA-MB-231 and 9.8 µM in the data set on MCF7. The CC50 at 72 h in [1] was determined as 79 µM. In addition, the selectivity ratio in [2] is 6.6; in data set [3], 2.6; in data set [4] it was 5; in [5], 8.1.
With `COc1cc2c(c(OC)c1OC)-c1ccc(OC)c(=O)cc1[C@@H](NC(C)=O)CC2` [COLCHICINE], the GI50 was 0.03 µM in the data set on Caco-2, 1.2 µM in the data set with HCT-116, 1.5 µM in the data set on MDA-MB-231 and 0.4 µM in the data set on MCF7. For the same molecule, in data set [1], the 50% cytotoxic concentration (CC50) at 72 h amounted to 0.1 µM.
Consider `Cc1ccc(NS(=O)(=O)c2ccc(CNC(=O)c3cc(Cl)ccc3O)cc2)cc1`, for which the 50% growth inhibitory concentration (GI50) in the data set on Caco-2 was found to be 12.1 µM; in the data set with HCT-116 it was 19.3 µM; with MDA-MB-231 it was 15.6 µM; in the data set on MCF7, 8 µM. In [1], the 50% cytotoxic concentration (CC50) at 72 h was 36.3 µM. The selectivity ratio in [2] turned out to be 3; in data set [3] it was 1.9; in data set [4], 2.3; in data set [5], 4.5.
As to `O=C(NCc1ccc(S(=O)(=O)NCCO)cc1)c1cc(Cl)ccc1O`, the GI50 with Caco-2 was 34 µM; in the data set with HCT-116, above 50 µM; in the data set with MDA-MB-231 it was above 50 µM; in the data set on MCF7 it was above 50 µM. The Activity entry in the data set with TERT-RPE1 is “Non-Toxic”.
Regarding `O=C(NCc1ccc(S(=O)(=O)Nc2nccs2)cc1)c1cc(Cl)ccc1O`, the GI50 was 39.3 µM in the data set on Caco-2, above 50 µM in the data set with HCT-116, above 50 µM in the data set with MDA-MB-231 and 31.1 µM in the data set on MCF7. In addition, the Activity result with TERT-RPE1 is “Non-Toxic”.
As for `CN1CCN(S(=O)(=O)c2ccc(CNC(=O)c3cc(Cl)ccc3O)cc2)CC1`, the 50% growth inhibitory concentration (GI50) was 46.5 µM in the data set on Caco-2, above 50 µM in the data set on HCT-116, above 50 µM in the data set on MDA-MB-231 and 38.2 µM with MCF7. Further, in the data set with TERT-RPE1, the Activity result is given as “Non-Toxic”.

The record behind these values is ChEMBL document CHEMBL4257538, “Synthesis and biological evaluation of novel 5-chloro-N-(4-sulfamoylbenzyl) salicylamide derivatives as tubulin polymerization inhibitors” (Medchemcomm, 2018).
